Active and inactive are the calls of the source. The calls are words filed in the database; no cut-off is given here.
Key:
Calmodulin-1 = Calmodulin-1 (Homo sapiens, UniProt P0DP23); assay: Inhibition of Calmodulin-dependent PDE1 activity assessed as inorganic phosphate release after 30 min
Homo sapiens = species on record: Homo sapiens; assay: Binding affinity to human Calmodulin M124C mutant assessed as extrinsic fluorescence quenching in phosphate buffer at pH 5.1 by mBBr fluorescence assay
Outline: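 Ca²⁺–hCaM M124C–mBBr biosensor at 5 μM in 100 mM phosphate buffer, pH 5.1, with 10 mM CaCl₂, stirred at 37 °C and titrated with ligand. Excitation was at 381 nm, with emission scanned from 400 to 550 nm. Fractional saturation was taken as y = (F − F₀)/(F∞ − F₀) at 470 nm versus ligand concentration. Apparent constant Km, Emax and Hill coefficient came from a Hill-equation fit.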

SMILES | IC50 (Calmodulin-1) [µM] | Km (Homo sapiens) [µM] | Activity (Homo sapiens) | inhibition (Calmodulin-1)
Oc1cccc(CCc2ccc3c(c2)OCO3)c1 | 75.9 | 63.8 | – | –
COc1ccc(CCCc2ccc(O)cc2)cc1 | 62.7 | 8.7 | – | –
COc1cc(O)cc(CCc2ccc(O)c(OC)c2)c1 [GIGANTOL] | 114 | 60.8 | – | –
COc1ccc(CCc2cc(OC)cc(OC)c2)cc1 | 146 | 21.8 | – | –
CCOc1ccc(CCc2cc(O)cc(OC)c2)cc1OC | 54.7 | 25.3 | – | –
COc1cc(Cc2ccc(O)c(OC)c2)cc(OC)c1 | 54.7 | 33.1 | – | –
COc1cc(O)cc(C(=O)/C=C/c2ccc(O)c(OC)c2)c1 | 57.3 | 5.31 | – | –
COc1cc(Cc2cccc(OC)c2O)cc(OC)c1 | 56.1 | 33.8 | – | –
c1ccc(COc2ccccc2)cc1 | – | – | inactive | inactive
c1ccc(CCc2ccccc2)cc1 | – | – | inactive | inactive

Results, then the compound that gave them:

IC50 (Calmodulin-1) [µM] | Km (Homo sapiens) [µM] | Activity (Homo sapiens) | inhibition (Calmodulin-1) | SMILES
15 | – | inactive | – | c1ccc(Cc2ccccc2)cc1 [DIPHENYLMETHANE]
22.5 | 10.3 | – | – | COc1ccc(/C=C/C(=O)c2ccc(O)cc2)cc1
36.3 | 10 | – | – | COc1cc(CCc2ccc(N(C)C)cc2)cc(OC)c1
31.3 | 45.5 | – | – | COc1cc(O)cc(CCc2ccc3c(c2)OCO3)c1
9.38 | 80 | – | – | COc1ccc(CCc2cc(O)cc(OC)c2)cc1
18.4 | 9.88 | – | – | CCOc1ccc(CCc2cc(OC)cc(OC)c2)cc1OC
37.7 | 3.89 | – | – | COc1cc(O)cc(C(=O)/C=C/c2ccc(OC)c(O)c2)c1
22.9 | 14.2 | – | – | Oc1cccc(CCCc2ccc3c(c2)OCO3)c1
46.1 | 58.1 | – | – | CCOc1ccc(CCc2cccc(O)c2)cc1OC
30.1 | 12 | – | – | COc1cc(O)cc(CCc2ccc(N(C)C)cc2)c1
32.5 | 54.3 | – | – | COc1cc(O)cc(CCCc2ccc(O)c(OC)c2)c1
